For assay [1], the system named is Trypanosoma cruzi. As to the kind of experiment: Inhibitory activity against Trypanosoma cruzi Y epimastigotes. In kind it is functional, organism-based. The method, boiled down: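 Epimastigotes in sterile screw-cap tubes, drugs in absolute ethanol at 1, 5, 15 and 25 µg/mL, each in triplicate; ethanol-only control and medium blank. Growth read as absorbance at 600 nm against medium; percent inhibition = 100 − (ΔA_drug × 100)/ΔA_control, ΔA taken between start and end of culture.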

Assay [2] concerns Trypanosoma cruzi. As to the kind of experiment: Inhibitory activity against Trypanosoma cruzi amastigotes. In kind it is functional, organism-based. Particulars: for IC50: Trypanosoma cruzi. Put shortly:
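Gamma-irradiated L6E9 myoblasts in DMEM/20% fetal calf serum, 24 h at 37 °C, then infected with 4.17 × 10⁶ trypomastigotes/well for 2 h (7% CO2). After washing, medium with 1 µCi/mL [5,6-³H]uracil and drug in ethanol added; TCA-precipitable ³H measured at day 3. Host toxicity up to 50 µM by phase-contrast microscopy; values are means of three experiments.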

Regarding `CCCCP(=O)(O)CNC(=O)[C@H](CC(C)C)NC(=O)CCC(N)C(=O)O` (some centres not stated), the IC50 – broadly, the concentration that gives 50% inhibition – in assay [1] is over 50 µM; in assay [2], 9.8 µM.
Consider `CCCCCP(=O)(O)CNC(=O)[C@H](CC(C)C)NC(=O)CCC(N)C(=O)O` (some centres not stated), for which the IC50 in assay [1] was over 50 µM; in assay [2], 14.2 µM.
Consider `CC(C)C[C@H](NC(=O)CCC(N)C(=O)O)C(=O)NCP(C)(=O)O` (some centres not stated), for which the IC50 in assay [1] and in assay [2] was over 50 µM in each case.
Take `CCCP(=O)(O)CNC(=O)[C@H](CC(C)C)NC(=O)CCC(N)C(=O)O` (some centres not stated): the IC50 in assay [1] and in assay [2] was over 50 µM in each case.
In the case of `CCCCCCCP(=O)(O)CNC(=O)[C@H](CC(C)C)NC(=O)CCC(N)C(=O)O` (some centres not stated), the half-maximal inhibitory concentration (IC50) in assay [1] and in assay [2] was over 50 µM each time. Moreover, the Inhibition (as a rule, the percentage by which the read-out fell short of the control) in assay [2] is recorded as 31%.
As for `CCP(=O)(O)CNC(=O)[C@H](CC(C)C)NC(=O)CCC(N)C(=O)O` (some centres not stated), the IC50 in assay [1] and in assay [2] was over 50 µM each time.
In assay [1], `CCCCCCP(=O)(O)CNC(=O)[C@H](CC(C)C)NC(=O)CCC(N)C(=O)O` (some centres not stated) had an IC50 of over 50 µM. Also, in assay [2], the Inhibition is on record as 45% and the 50% inhibitory concentration (IC50) was over 50 µM.
`N#CSCCOc1ccc(Oc2ccccc2)cc1` returned an IC50 in assay [2] of 2 µM. In other words, the single-digit micromolar range.

For the origin of these results see ChEMBL document CHEMBL1147733, “Design, synthesis, and biological evaluation of phosphinopeptides against Trypanosoma cruzi targeting trypanothione biosynthesis” (J Med Chem, 2006).
